Compounds with a hit are over-represented: about 1.5% of the library has one in this group of screens.
CXCR6 inh: blocks human CXCR6 beta-arrestin recruitment; O00574; CHO-K1 PathHunter CXCR6 beta-arrestin, luminescence; inhibition, % at 20 µM; hit rate 0.36% among 360,000; AID 602244; in the data active means inhibition above about 34%, passing the limit was not always enough;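 further: antagonist mode with CXCL16 agonist at 10 nM final; 0% = 10 nM CXCL16 with DMSO and 100% = unstimulated wells without agonist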
EBI2 block: antagonists of human EBI2 receptor; P32249; EBI2 beta-arrestin recruitment, luminescence, 7a,25-OHC stimulated; inhibition, % at 5 µM; hit rate 0.81% among 360,000; AID 651636; in the data active means inhibition above about 38%;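 further: enzyme fragment complementation signal reports receptor beta-arrestin coupling in cells; 0% = agonist plus DMSO wells and 100% = wells without agonist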
CCR6 antag: antagonists of human CCR6 receptor; CHO-K1 CCR6 PathHunter beta-arrestin, luminescence, CCL20-stimulated; P51684; hit rate 0.49% among 340,000; inhibition, % at 20 µM; AID 493098;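 active means compounds whose inhibition of the agonist-driven luminescence signal at 20 µM reaches about 50%, limit read from the data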;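 further: cells stimulated with CCL20 at 14 nM final; plate controls were DMSO with CCL20 for no effect and DMSO without agonist for full effect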
Target sequence (P51684 whole entry, looked up): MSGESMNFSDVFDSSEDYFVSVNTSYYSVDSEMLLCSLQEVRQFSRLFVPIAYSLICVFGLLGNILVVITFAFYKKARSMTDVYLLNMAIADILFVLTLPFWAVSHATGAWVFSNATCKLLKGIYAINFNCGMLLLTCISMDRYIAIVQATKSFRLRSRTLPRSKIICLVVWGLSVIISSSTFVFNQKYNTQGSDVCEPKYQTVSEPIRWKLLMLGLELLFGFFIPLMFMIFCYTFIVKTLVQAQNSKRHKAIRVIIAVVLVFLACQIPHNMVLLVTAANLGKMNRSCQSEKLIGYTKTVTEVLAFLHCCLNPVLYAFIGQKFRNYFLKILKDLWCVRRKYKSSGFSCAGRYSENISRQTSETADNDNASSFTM
APJ antag: antagonists of human APJ apelin receptor. hit rate 0.32% among 330,000. CHO-K1 APJ beta-arrestin complementation, luminescence. inhibition, % at 20 µM;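 active means inhibition above about 40% at 20 µM, limit read from the data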;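 further: cells challenged with 10 nM apelin-13 agonist together with compound; plate controls were apelin-13 plus DMSO wells for no effect and DMSO wells lacking apelin-13 for full effect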
APJ ag: activates the human apelin receptor APJ | P35414 | CHO-K1 APJ PathHunter beta-arrestin, luminescence; 0% DMSO wells, 100% apelin | activation, % at 20 µM | hit rate 0.11% among 330,000;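 active means activation more than six SD over the plate average, tested at 20 µM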;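 further: 0% = DMSO alone and 100% = apelin-13 at 10 nM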
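Assay system: CHO-K1 cells stably expressing ProLink-tagged human APJ and arrestin–beta-gal acceptor. Compound dosing: 20 µM single point, 1% DMSO. Times: 16-18 h seeding, 90 min dark compound exposure, 60 min detection. Detection: beta-gal luminescence. Evaluation: APJ–arrestin association signal. Controls: negative DMSO alone, positive Apelin-13 at 10 nM.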
APJ antag conf: APJ receptor antagonism confirmation | shares compounds with APJ antag | APJ beta-arrestin recruitment, luminescence, antagonist mode | inhibition, % at 20 µM | hit rate 66% among 950 | AID 2766; in the data active means inhibition above about 50%
* marks the source's active call; other numbers are inactive results; · = not tested or not shown.

SMILES | CXCR6 inh | EBI2 block | CCR6 antag | APJ antag | APJ ag | APJ antag conf
CCOC(=O)C1=CCN(S(=O)(=O)c2ccccc2)C1c1ccccc1 (stereo not given) | -7 | -47 | · | · | · | ·
O=C(O)c1ccc(N2C(=O)/C(=C/C=C/c3ccccc3)SC2=S)cc1 | -1 | -3 | 14 | 2 | -1 | ·
CC1=NN(c2ccccc2)C(=O)/C1=C/C=C/C=C/N(C)C | 49* | 10 | 58* | 65* | -8 | 91*
O=C(C1CCN(S(=O)(=O)c2cnc[nH]2)CC1)N1CCn2c1nc1ccccc12 | 56* | 35 | 67* | 61* | -14 | 101*
COc1ccccc1C(=O)N=Nc1c(O)[nH]c2ccc([N+](=O)[O-])cc12 | 2 | 2 | 19 | · | · | ·
COc1ccc(NC(=O)CCN2CCN(S(=O)(=O)c3ccc(OC)cc3)CC2)cc1 | -3 | 17 | -10 | -28 | -2 | ·
O=C(NNc1cc(Br)c(O)c(Br)c1)c1ccccc1 | 59* | 38 | 87* | 96* | -14 | 137*
CCOc1cc(/C=C2/C(=O)ON=C2C)cc(Br)c1O | 16 | 3 | 57* | 41* | -6 | 56*
Cc1cnc(NC(=O)CC2CCCC2)s1 | -7 | -4 | 3 | 6 | -4 | ·
c1cncc(-c2nc(-c3ccco3)cs2)c1 | 19 | 1 | 28 | 47* | -6 | 18
O=C(Nc1cc(Cl)ccc1N1CCOCC1)c1ccc(Br)o1 | 4 | 0 | 5 | 4 | -2 | ·
O=c1ccc2c(-c3ccccc3)c3ccc(O)cc3oc-2c1 | -1 | 3 | 11 | 0 | 0 | ·
COCCn1c(=S)[nH]c2cc(C(=O)NC3CCCCC3C)ccc2c1=O (stereo not given) | 0 | -6 | · | · | · | ·
CCOC(=O)/C=C/S(=O)(=O)c1ccc(NC(C)=O)cc1 | 34 | -7 | 48 | 44* | 0 | 83*
Oc1ccc(-c2nnc(Nc3cccc(O)c3)c3ccccc23)cc1 | -4 | -3 | 6 | 67* | -3 | -2
COC(=O)[C@@]1(Cc2ccc(OC)cc2)[C@H]2c3cc(C(=O)N4CCCC4)n(Cc4ccccc4)c3C[C@H]2CN1C(=O)c1ccccc1 | 18 | 9 | · | · | · | ·
O=C1OC(c2ccc(F)cc2)=C/C1=C\c1ccc(O)cc1 | 35 | 14 | 52* | 43* | -6 | 74*
Cc1ccccc1S(=O)(=O)NC(=O)C1(C)CCN1C(=O)Cc1cc(F)ccc1F (stereo not given) | 2 | -4 | · | · | · | ·
Cc1ccc(CCNC(=O)C2CCC(CNc3c(N4CCC(C)CC4)c(=O)c3=O)CC2)cc1 (stereo not given) | 5 | 4 | 16 | -4 | -2 | ·
O=c1cccc(-c2cccc3ccccc23)o1 | · | -8 | · | · | · | ·
Cn1c(NC(=S)Nc2ccccc2)nc2ccccc21 | -10 | 7 | -19 | 41* | -4 | 14
CN(C)S(=O)(=O)c1ccc2c(c1)/C(=C/c1cc3c([nH]1)CCCC3)C(=O)N2 | 13 | 49* | 21 | 40* | -5 | 23
O=[N+]([O-])c1ccc(N/N=C/c2c[nH]c3ccccc23)c(S(=O)(=O)Nc2ccc(Cl)cc2)c1 | 35 | 27 | 46 | 44* | -8 | 91*
COc1ccc(N=C2C(=O)Nc3ccc(C)c(Br)c32)cc1 | 82* | 32 | 105* | 89* | -19 | 159*
O=C(Nc1ccc(Oc2ccccc2)cc1)c1ccc2sc([C@H]3C[C@H](O)[C@@H](CO)O3)nc2c1 | -18 | 3 | · | · | · | ·
SMILES | CXCR6 inh | EBI2 block | CCR6 antag | APJ antag | APJ ag | APJ antag conf
COc1ccc(CC(=O)OC(C)C(=O)NCc2ccc3c(c2)OCO3)cc1OC (stereo not given) | -10 | -2 | 2 | 41* | -1 | 1
CCOc1ccc(NC(=O)C2CCC(CNc3c(N4CCCCC4)c(=O)c3=O)CC2)cc1 (stereo not given) | 6 | -4 | -1 | 47* | -2 | 19
NC(=O)c1ccccc1OCC(=O)N1CCC(Cc2ccccc2)CC1 | -1 | -6 | 8 | 43* | -1 | -32
COc1ccc(N2C(=O)CC(Cc3ccc(Br)cc3)C2=O)cc1 (stereo not given) | -3 | 8 | -1 | 18 | -2 | ·
CC(O)CNCc1ccc(Cl)cc1Cl (stereo not given) | 7 | 14 | 22 | 4 | -1 | ·
CCCc1ncc(CN2CCCCC2C(=O)Nc2ccc(Oc3ccccc3)nc2)cn1 (stereo not given) | 2 | 15 | 1 | 3 | -8 | ·
Cc1nnc(N2CCCC(C(=O)NCc3ccc(OC(C)C)cc3)C2)c2nn(-c3ccccc3)c(C)c12 (stereo not given) | 9 | 7 | 2 | -24 | 2 | ·
COc1cc(O)c2c(c1)COC2=O | 6 | -4 | -15 | 44* | 2 | 25
O=C(C[N+]1(CC#Cc2ccccc2)CCCCC1)c1ccc(Cl)cc1 | 27 | 13 | 30 | 57* | -10 | 18
CCN1C(=O)/C(=C2\C=Cc3ccccc3N2CC)SC1=S | 57* | 25 | 84* | 43* | -6 | 100*
COc1ccc(N=C2C(=O)N3c4c(cccc42)C(C)=CC3(C)C)cc1 | 30 | -2 | 50* | 46* | -3 | 89*
CCOCCCN1C(=O)CN(C2CCCCC2)C(=O)C1c1ccc(OC)c(OC)c1 (stereo not given) | 2 | 5 | 0 | 40 | -2 | 6
COc1ccc2c(c1)C(=O)[C@@H](O)[C@H](c1ccc(OC)c(Br)c1)O2 | 26 | 9 | 59* | 40* | -20 | 80*
COc1ccc(Cc2c(-c3ccc(C)cc3)nc3cc(C)c(Br)c(C)n23)c(C)c1 | 0 | 12 | · | · | · | ·
Cc1cccc(N=C2C(=O)Nc3c(Cl)cccc32)c1 | 30 | 17 | 65* | 63* | -16 | 136*
Cc1cccc(C)c1C(O)c1ncc(-c2ccccc2C(F)(F)F)[nH]1 (stereo not given) | 4 | -6 | · | · | · | ·
O=C(NCCc1c[nH]c2ccccc12)C1CCN(S(=O)(=O)c2ccccc2)CC1 | 6 | 37 | 15 | 15 | -2 | ·
O=C(COc1ccccc1Cl)N1CCN(c2ccc([N+](=O)[O-])c(N3CCCCC3)c2)CC1 | 8 | 23 | 15 | 16 | -3 | ·
O=C(NC(O)C(=O)c1cccs1)c1cccnc1 (stereo not given) | 7 | 10 | 25 | 50* | -7 | 31
O=[N+]([O-])c1ccc(N2CCN(S(=O)(=O)c3ccccc3)CC2)c2cccnc12 | 31 | 16 | 52* | 46* | -5 | 65*
COc1ccc(CC(=O)Nc2c3c(nn2C(C)(C)C)CS(=O)(=O)C3)cc1 | 3 | 1 | 14 | 12 | 3 | ·

From PubChem BioAssay
